This note sets out measurements from PubChem BioAssay AID504383 (The Scripps Research Institute Molecular Screening Center, 2011).

In all, about 2,500 compounds went through this assay and about 1,200 (48%) were called active.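 How the source made its calls: active means mean activation above the low control average plus 3 SD, as set in the primary screen (cut at about 12% in these data); inactive means the rest.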 So high a share suggests a set chosen from earlier hits. The list shows a part of the results.

This experiment has as its target Troponin I, cardiac muscle (Homo sapiens) + Troponin T, cardiac muscle (Homo sapiens) + Troponin C, slow skeletal and cardiac muscles (Homo sapiens) (UniProt P19429+P45379+P63316). The experiment in a line: cardiac RTF calcium sensitivity activators, confirmation, biochemical, IANBD-TnC fluorescence, triplicate (AID 504383).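 Further: 0% = DMSO at 0.472 mM calcium and 100% = DMSO at 2.9 mM calcium.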 Conditions: IANBD-labeled cardiac RTF, Ca2+ sensitivity fluorescence; at 7.2 µM; active compounds read high; scaled from EC20 to saturating calcium; tested at EC20 calcium, 0.472 mM. The gist of the method: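 material = labelled regulated thin filaments | probe or stimulus = Ca2+ 0.472 mM, EC20 level | dosing = single nominal compound dose of 7.2 µM | schedule = 15 min at 25 °C | signal = fluorescence intensity of labelled filaments | evaluation = fluorescence gain scaled between EC20 and EC100 calcium controls | benchmarks = low control EC20 calcium, high control EC100 calcium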
Take `CCOc1ccc(Cn2nnc(C(=O)NCCc3ccccc3)c2N)cc1`: the activation is 821% (active).
As for `CC1CCC(C(C)C)C(OC(=O)Cn2c(-c3ccccc3)[n+](C)c3ccccc32)C1` (configuration not stated), the figure is 10.7% (inactive); as for `COc1ccc(NC(=O)Nc2cccnc2)c(OC)c1`, 5.8% (inactive).
For `COc1ccc2nc3ccccc3nc2c1NC(=O)c1ccc(Br)cc1`, the activation was 139% (active).
For `CCOC(=O)c1sc(N)c(C#N)c1COC(=O)CNC(=O)c1cc(OC)c(OC)c(OC)c1` the value was 67.4% (active); for `Cc1[nH]nc2c1C(c1cc(Br)cs1)C(C#N)=C(N)O2` (configuration not stated), 1.18% (inactive).
For `O=C1CC(/C=C/c2ccco2)=Nc2ccccc2N1` the value was 7.68% (inactive); for `Cc1ccc(C(=O)NN2C(=O)/C(=C/c3cn(C)c4ccccc34)SC2=S)cc1`, 19.4% (active); for `CS(=O)(=O)N(CC(=O)O)Cc1cccc(CN(CC(=O)O)S(C)(=O)=O)c1`, 9.58% (inactive).
For `Brc1ccc(C2=CC(c3cccs3)n3ncnc3N2)cc1` (configuration not stated) the value was 8.78% (inactive); for `COCCn1c(=O)c2ccccc2c2ccccc2c1=O`, 89% (active).
As to `CN(C)c1ccc(/C=C2\CCC/C(=C\c3ccccc3)C2=O)cc1`, the activation is 0.5% (inactive).
Turning to `C=CCn1c(=O)/c(=C/c2cc(OC)c(OC)c(OC)c2)s/c1=C(/C#N)c1nc2ccccc2n1C`, the activation is 8.61% (inactive).
As for `CCn1c(=O)c(C(=O)CN2CCCc3ccccc32)c(N)n(Cc2ccccc2)c1=O`, the figure is 60% (active); as for `Cc1ncc(CO)c2cc(-c3nnc(Nc4ccc5c(c4)OCO5)s3)c(=O)oc12`, 70% (active).
`CCOC(=O)c1nc2cc3n(c(CC(C)C)c-2c1C)CC(C)=C3C`: the activation was 1.31% (inactive).
For the compound `CC(C)(C)c1ccc(C(=O)NC(=S)Nc2ccc(N3CCOCC3)cc2)cc1`, the activation is 0.7% (inactive).
As for `O=C1/C(=C/c2ccc(N3CCCC3)cc2)NC(=S)N1C1CC1`, the figure is 1.84% (inactive); as for `Cc1ccc(CNC(=O)c2cc(-c3ccccc3)nn2Cc2cc(C)no2)cc1`, 8.67% (inactive).
As for `O=C(Nc1ccc(N2CCN(C(=O)c3ccco3)CC2)cc1)c1ccc(F)cc1`, the figure is 14.9% (active); as for `Brc1ccc2[nH]c3nc(SCCN4CCOCC4)nnc3c2c1`, 6.16% (inactive); as for `CCN(CC)c1ccc2cc(C(=O)Nc3ccccn3)c(=O)oc2c1`, 7.83% (inactive).
As for `COC(=O)C1=NN(C(=O)c2ccc(Br)cc2)C(O)(C(C)(C)C)C1` (configuration not stated), the figure is 13.4% (active).
Consider `O=[N+]([O-])c1ccc(N2N=C(c3ccccc3)CC2c2ccccc2O)cc1` (configuration not stated), for which the activation was 127% (active).
As for `COc1ccc(N(C(=O)c2ccc(C)cc2)S(=O)(=O)c2cccs2)cc1`, the figure is 175% (active).
As for `CCCOc1cc(N(CC)CC)ccc1/C=C(/C#N)c1nc2ccc(C)cc2[nH]1`, the figure is 30.9% (active); as for `CN1CCc2c(sc(/N=C/c3cccs3)c2C(N)=O)C1`, 2.64% (inactive); as for `Cc1ccnc(N/C=C(\C#N)c2nc(-c3cccc(Br)c3)cs2)c1`, 27.5% (active).
As for `COc1ccc(N(CC(=O)Nc2ccccc2C(=O)NCC(C)C)S(C)(=O)=O)cc1`, the figure is 4.96% (inactive).
Take `Oc1[nH]c2ccc(Br)cc2c1N=Nc1ccc(F)cc1`: the activation was 22.7% (active).
As for `C[C@@H]1CC=C[C@H]2[C@H]1C(=O)N(Cc1ccccc1)[C@H]2c1ccc(-c2cc3ccccc3s2)cc1F`, the figure is 3.06% (inactive); as for `CCN(c1ccccc1)S(=O)(=O)c1ccc(OC)c(NC(=O)Cn2cnc3c2c(=O)n(C)c(=O)n3C)c1`, 18.8% (active); as for `COCCNC(=O)CSc1nc(N)c(NC(=O)c2ccccc2F)c(=O)[nH]1`, 11.4% (inactive).
For `CNC(=S)N1N=C(c2ccc(Br)cc2)CC1c1ccc(N(C)C)cc1` (configuration not stated) the value was 31% (active); for `COc1ccc(N2C(=O)c3cccc4c(N(C)CCO)ccc(c34)C2=O)cc1`, 4.11% (inactive).
As for `COc1cc(CCCN2C(=S)NC[C@@H]2CC2CCCCC2)cc(OC)c1OC`, the figure is 88.2% (active); as for `COc1ccc(/C=N/N=C2/CC(C)(C)Cc3n[nH]c(=O)cc32)cc1`, 955% (active).
In the case of `CCN(CC)C1=CC2=CC(=C(C#N)C#N)CCC2CC1` (configuration not stated), the activation was 1.65% (inactive).
As for `CCC(CO)[n+]1c(C)cc(/C=C2\Sc3ccccc3N2Cc2ccccc2)cc1C` (configuration not stated), the figure is 3.94% (inactive); as for `CC[n+]1c(/C=C2\Sc3ccccc3N2C)ccc2cccc(C)c21`, 6.15% (inactive).
For `O=C1CCc2cc(S(=O)(=O)NC3CCCCC3)ccc2N1` the value was 12.4% (active).
For `CCSC1=NSC2=NC(=O)/C(=C\c3coc4ccccc4c3=O)C(=N)N12` the value was 74.7% (active).
`CCOC(=O)c1cc2n(c1N)-c1ccccc1C2=O`: the activation was 71.8% (active).
For `CSc1ccc(C2NC(=O)c3c(sc4c3CCN(C)C4)N2)cc1` (configuration not stated) the value was 22.9% (active); for `COc1ccc(N/C=C2\C(=O)CCc3c2oc2cc(Cl)c(O)c(Cl)c32)cc1`, 47.7% (active).
As for `O=C(Nc1ccc(S(=O)(=O)Nc2ncccn2)cc1)C1CC(=O)N(c2ccccc2)C1` (configuration not stated), the figure is 0.68% (inactive).
As for `CC1CC(C)(C)NC(=S)N1CCCC(=O)Nc1ccccc1F` (configuration not stated), the figure is -0.32% (inactive).
As for `O=C(C1=C(O)C(=O)N(c2nccs2)C1c1ccccc1)c1cc2ccccc2o1` (configuration not stated), the activation was 5.32% (inactive).
For `Cc1ccc(-c2ccc(OC(=O)c3ccc(=O)[nH]c3)c(C)c2)cc1` the value was 28.2% (active); for `CCOC(=O)c1ccc(-n2c(CCC(=O)O)ccc2-c2cccs2)cc1`, 2.47% (inactive).
As for `CCOC(=O)C1=C(C)N(CCCCCC(=O)O)C(=O)NC1c1ccccc1Cl` (configuration not stated), the figure is 6.32% (inactive).
As for `CCCC1C(c2ccccc2)C(C#N)(C#N)C2(C#N)CC1(N)NC2=O` (configuration not stated), the activation was 10.5% (inactive).
For `O=[N+]([O-])c1cc(-c2ccn[nH]2)ccc1Cl`, the activation was 10.1% (inactive).
With `COc1ccc(/C=N/NC(=O)c2cc(OC)c(OC)c(OC)c2)cc1CN1CCc2cc(OC)c(OC)cc2C1C` (configuration not stated), the activation is 28.3% (active).
As for `Cc1ccc(-c2nc3ncccn3c2Nc2ccc3c(c2)OCCO3)o1`, the figure is 230% (active); as for `COc1ccc(N2C(=O)[C@@H]3[C@H](C2=O)[C@H]2c4ccccc4C=CN2[C@@H]3C(=O)Nc2ccccc2)cc1`, 55.7% (active).
For `O=C1NC(=Nc2ccccc2Cl)S/C1=C\c1cc([N+](=O)[O-])ccc1O` the value was 20.8% (active).
As for `COC(=O)c1[nH]c2ccc(C)cc2c1NC(=O)C(C)N1CCN(C2CCCCC2)CC1` (configuration not stated), the figure is 10.5% (inactive).
As to `CCN(C(=O)c1cc2ccccc2oc1=O)c1ccccc1`, the activation was 8.22% (inactive).
As for `O=C(NC1CC1)c1cccc2c1C(=O)c1ccc(N3CCC(Cc4ccccc4)CC3)cc1S2(=O)=O`, the figure is 0.64% (inactive).
On to `COc1ccc(C2c3ccc(O)cc3Oc3ncn(Cc4ccco4)c(=N)c32)cc1` (configuration not stated), for which the activation is 15.9% (active).
As for `COc1cccc(CNC(=O)CN(C)S(=O)(=O)c2cnc[nH]2)c1`, the figure is 151% (active); as for `CCN1C(=S)N[C@@H](CCc2ccccc2)[C@H](C(=O)OC)[C@H]1C`, 57.4% (active).
For `CCC(=O)Nc1ccc2oc(-c3cccnc3)nc2c1` the value was 210% (active).
As for `COc1cccc(OC)c1C(=O)NNC(=O)c1ccccc1-n1cccc1`, the figure is -0.16% (inactive).
As to `COc1ccc(-c2noc(CCC(=O)NCCc3ccccc3)n2)cc1`, the activation was 10.9% (inactive).
As for `O=C(COc1ccc(Cl)cc1[N+](=O)[O-])N1CCCCCC1`, the figure is 5.74% (inactive); as for `COc1ccc(CCNC(=O)COC(=O)c2cc(=O)[nH]c3ccccc23)cc1`, 93% (active).
For `FC(F)(F)c1cccc(-c2nc(COc3ccc(Cl)cc3Cl)no2)c1` the value was 5570% (active); for `O=C(Nc1ccc(Cl)cn1)C1COc2ccccc2O1` (configuration not stated), 54.7% (active).
`Cc1c(C)[n+](=O)c(-c2ccc(Br)cc2)c(C)n1[O-]`: the activation is 1060% (active).
On to `COc1ccc(CNc2oc(COc3ccccc3)nc2C#N)cc1`, for which the activation is 62.4% (active).
For `COc1cc(NC(=O)CSc2nc3ccccc3n2-c2ccccc2)c(C)cc1[N+](=O)[O-]` the value was 6.07% (inactive); for `COc1ccc(N2CC(C(=O)Nc3nc(-c4ccccc4)c(C(C)=O)s3)CC2=O)c(OC)c1` (configuration not stated), 12.4% (active).
For `CC1(C)CC(N2CCCC2)=CC(=[N+]2CCCCC2)C1` the value was 16% (active); for `CCNc1nc(SCC(N)=O)nc2sc3c(c12)CCN(C)C3`, 6.59% (inactive); for `CC(=O)Nc1cc(C(=O)NCc2ccco2)ccc1Sc1ccc(F)cc1`, 69.2% (active).
As for `CCN1/C(=C2\SC(=S)N(Cc3ccccc3)C2=O)Sc2ccccc21`, the figure is -1.47% (inactive); as for `COc1ccc(-c2nn(-c3ccccc3)cc2/C=N/NC(N)=S)cc1OC`, 29% (active); as for `COCCCn1c(=O)/c(=C\c2ccccc2OC(C)C)s/c1=C(/C#N)C(=O)Nc1ccc(C(=O)O)cc1`, 8.94% (inactive).
Consider `O=C(O)c1cc(-c2ccc(/C=C3/SC(=S)N(Cc4ccccc4)C3=O)o2)ccc1Cl`, for which the activation is 5.81% (inactive).
For `COc1ccccc1N1CCN(C(=O)CCC(=O)O)CC1` the value was 4.12% (inactive); for `COC(=O)[C@H](Cc1ccccc1)NC(=O)Nc1ccc(OC)cc1`, 4.56% (inactive).
For the compound `CN1C(=O)c2cccc3c(N)ccc(c23)C1=O`, the activation is 5.53% (inactive).
For `NS(=O)(=O)c1ccc(NC(=O)COc2ccc(C(=O)c3ccc(F)cc3)cc2)cc1` the value was 1350% (active); for `O=C(Nc1ccccc1)C1CC2CCCC(C1)C2=O` (configuration not stated), 8.65% (inactive).
In the case of `CCc1ccc(C(C)NC(=O)c2ncn[nH]2)cc1` (configuration not stated), the activation is 17.2% (active).
